Format in all cases: functional, cell-based
Experiment [1] concerns the target T1, Melanocortin receptor 4 (Mus musculus, UniProt P56450). Put plainly: Antagonist activity at mouse melanocortin receptor 4 expressed in HEK293 cells assessed as inhibition of NDP-MSH-induced cAMP accumulation after 2 hrs by AlphaScreen assay. As to conditions: read-out: pA2 (converted). A general note: Changes in cAMP serve as a functional read-out for many G protein-coupled receptors.

The target of experiment [2] is T2, Melanocortin receptor 3 (Mus musculus, UniProt P33033). Put plainly: Agonist activity at mouse melanocortin receptor 3 expressed in HEK293 cells assessed as increase in cAMP accumulation after 2 hrs by AlphaScreen assay.
T2 sequence (P33033 whole entry): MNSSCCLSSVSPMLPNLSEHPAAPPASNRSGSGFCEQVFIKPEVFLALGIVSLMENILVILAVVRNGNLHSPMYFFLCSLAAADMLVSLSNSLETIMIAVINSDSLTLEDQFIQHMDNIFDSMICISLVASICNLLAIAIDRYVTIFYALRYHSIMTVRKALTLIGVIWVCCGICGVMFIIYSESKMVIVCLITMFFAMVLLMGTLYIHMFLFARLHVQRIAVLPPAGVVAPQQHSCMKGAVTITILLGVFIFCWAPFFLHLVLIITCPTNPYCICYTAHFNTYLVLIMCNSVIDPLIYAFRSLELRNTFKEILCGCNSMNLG
Experiment [3] concerns the target T1, Melanocortin receptor 4. Put plainly: Agonist activity at mouse melanocortin receptor 4 expressed in HEK293 cells assessed as increase in cAMP accumulation after 2 hrs by AlphaScreen assay.
Experiment [4] addresses Melanocyte-stimulating hormone receptor (Mus musculus, UniProt Q01727). Put plainly: Agonist activity at mouse melanocortin receptor 1 expressed in HEK293 cells assessed as increase in cAMP accumulation after 2 hrs by AlphaScreen assay. Put shortly: (§1)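 Donor beads and biotin-cAMP in lysis buffer followed for 2 h. The AlphaScreen signal was read. EC50 came from nonlinear least-squares fits, duplicates, at least three independent experiments.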

Experiment [5] concerns the target T2, Melanocortin receptor 3. Put plainly: Antagonist activity at mouse melanocortin receptor 3 expressed in HEK293 cells assessed as inhibition of NDP-MSH-induced cAMP accumulation after 2 hrs by AlphaScreen assay. Particulars: read-out: pA2 (converted).
Experiment [6] addresses Melanocyte-stimulating hormone receptor (Mus musculus) (UniProt Q01727). Put plainly: Partial agonist activity at mouse melanocortin receptor 1 expressed in HEK293 cells assessed as increase in cAMP accumulation after 2 hrs by AlphaScreen assay relative to NDP. The gist of the method: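 Mouse MC1R stably expressed in HEK293 cells, stimulated for 2 hr at room temperature in the dark. Peptide at 10−4 to 10−13 M in HBSS/HEPES buffer with 0.5 mM IBMX and 0.1% BSA, pH 7.4; forskolin 10−4 M. AlphaScreen cAMP detection after lysis and a further 2 hr. Signal normalized to maximal NDP-MSH response.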

The next experiment has as its target Melanocortin receptor 5 (Mus musculus, UniProt P41149). Put plainly: Agonist activity at mouse melanocortin receptor 5 expressed in HEK293 cells assessed as increase in cAMP accumulation after 2 hrs by AlphaScreen assay. The gist of the method:
as §1

Experiment [7] addresses Melanocyte-stimulating hormone receptor (Mus musculus) (UniProt Q01727). Put plainly: Agonist activity at mouse melanocortin receptor 1 expressed in HEK293 cells assessed as increase in cAMP accumulation at 100 uM after 2 hrs by AlphaScreen assay relative to control. The gist of the method:
(§2)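 Cyclic peptides were dissolved in DMSO. Receptor-expressing HEK293 cells in IBMX-containing stimulation buffer (pH 7.4) were stimulated for 2 h at room temperature. cAMP was then detected by competitive AlphaScreen after a 2 h lysis/bead step. […] Values come from at least three independent experiments.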

In experiment [8] the target is Melanocortin receptor 5 (Mus musculus) (UniProt P41149). Put plainly: Inverse agonist activity at mouse melanocortin receptor 5 expressed in HEK293 cells assessed as decrease in cAMP accumulation at 130 nM after 2 hrs by AlphaScreen assay relative to control. The arrangement: scale not given: the % may be the effect or the level left. Put shortly:
(§3)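 In mouse MC5R-HEK293 cells, cAMP was measured by AlphaScreen after 2 h peptide exposure (10−4 to 10−13 M) at room temperature. Each replicate was normalized to its signal at 10−10 M. For sigmoidal curves, percent inverse agonism was the change from basal to the high-concentration plateau. Apparent potency was taken as the curve inflection point. Three independent experiments were run.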

Experiment [9] has the same target. Put plainly: Inverse agonist activity at mouse melanocortin receptor 5 expressed in HEK293 cells assessed as decrease in cAMP accumulation at 150 nM after 2 hrs by AlphaScreen assay relative to control. The arrangement: scale not given: the % may be the effect or the level left. Put shortly: as §3
Experiment [10] deals with Melanocortin receptor 3 (Mus musculus) (UniProt P33033). Put plainly: Agonist activity at mouse melanocortin receptor 3 expressed in HEK293 cells assessed as increase in cAMP accumulation at 100 uM after 2 hrs by AlphaScreen assay relative to control. Put shortly: as §2
Chain of Melanocortin receptor 3 (Mus musculus) (P33033 whole entry): as above
The target in experiment [11] is Melanocortin receptor 4 (Mus musculus) (UniProt P56450). Put plainly: Agonist activity at mouse melanocortin receptor 4 expressed in HEK293 cells assessed as increase in cAMP accumulation at 100 uM after 2 hrs by AlphaScreen assay. Put shortly:
as §2

The target in experiment [12] is Melanocortin receptor 5 (Mus musculus) (UniProt P41149). Put plainly: Inverse agonist activity at mouse melanocortin receptor 5 expressed in HEK293 cells assessed as decrease in cAMP accumulation at 250 nM after 2 hrs by AlphaScreen assay relative to control. Further details: scale not given: the % may be the effect or the level left. The gist of the method:
as §3

For experiment [13] the target is unchanged. Put plainly: Inverse agonist activity at mouse melanocortin receptor 5 expressed in HEK293 cells assessed as decrease in cAMP accumulation at 140 nM after 2 hrs by AlphaScreen assay relative to control. Further details: scale not given: the % may be the effect or the level left. The gist of the method: as §3
For experiment [14] the target is unchanged. Put plainly: Inverse agonist activity at mouse melanocortin receptor 5 expressed in HEK293 cells assessed as decrease in cAMP accumulation at 160 nM after 2 hrs by AlphaScreen assay relative to control. The arrangement: scale not given: the % may be the effect or the level left. Put shortly:
as §3

Experiment [15] shares this target. Put plainly: Inverse agonist activity at mouse melanocortin receptor 5 expressed in HEK293 cells assessed as decrease in cAMP accumulation at 50 nM after 2 hrs by AlphaScreen assay relative to control. The arrangement: scale not given: the % may be the effect or the level left. Put shortly: as §3
For experiment [16] the target is unchanged. Put plainly: Inverse agonist activity at mouse melanocortin receptor 5 expressed in HEK293 cells assessed as decrease in cAMP accumulation at 60 nM after 2 hrs by AlphaScreen assay relative to control. Further details: scale not given: the % may be the effect or the level left. The gist of the method:
as §3

Experiment [17] shares this target. Put plainly: Inverse agonist activity at mouse melanocortin receptor 5 expressed in HEK293 cells assessed as decrease in cAMP accumulation at 700 nM after 2 hrs by AlphaScreen assay relative to control. The arrangement: scale not given: the % may be the effect or the level left. Put shortly:
as §3

Non-standard residues stand in square brackets, D forms with d. Residues, ends and D or L forms follow the SMILES beside them.

T1 sequence (P56450 whole entry): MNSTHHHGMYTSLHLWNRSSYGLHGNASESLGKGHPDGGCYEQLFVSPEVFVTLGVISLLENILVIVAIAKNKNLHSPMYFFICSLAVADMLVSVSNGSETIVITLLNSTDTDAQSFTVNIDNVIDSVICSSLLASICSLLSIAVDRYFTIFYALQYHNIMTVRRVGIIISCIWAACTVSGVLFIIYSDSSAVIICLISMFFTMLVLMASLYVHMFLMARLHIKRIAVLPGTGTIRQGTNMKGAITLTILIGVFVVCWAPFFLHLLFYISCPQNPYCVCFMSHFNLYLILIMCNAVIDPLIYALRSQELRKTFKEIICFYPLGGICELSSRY
Chain of Melanocyte-stimulating hormone receptor (Mus musculus) (Q01727 whole entry, looked up): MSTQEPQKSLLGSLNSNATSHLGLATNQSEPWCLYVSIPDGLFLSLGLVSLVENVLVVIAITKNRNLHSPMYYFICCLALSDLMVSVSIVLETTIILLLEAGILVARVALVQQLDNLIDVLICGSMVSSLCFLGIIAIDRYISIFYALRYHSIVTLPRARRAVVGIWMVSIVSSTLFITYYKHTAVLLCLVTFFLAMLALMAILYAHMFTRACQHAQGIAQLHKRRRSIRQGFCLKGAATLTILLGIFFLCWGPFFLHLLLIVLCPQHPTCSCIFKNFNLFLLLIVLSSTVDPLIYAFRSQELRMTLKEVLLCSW
Chain of Melanocyte-stimulating hormone receptor (Q01727 whole entry): as the sequence (Q01727 whole entry, looked up) above
Chain of Melanocortin receptor 5 (Mus musculus) (P41149 whole entry): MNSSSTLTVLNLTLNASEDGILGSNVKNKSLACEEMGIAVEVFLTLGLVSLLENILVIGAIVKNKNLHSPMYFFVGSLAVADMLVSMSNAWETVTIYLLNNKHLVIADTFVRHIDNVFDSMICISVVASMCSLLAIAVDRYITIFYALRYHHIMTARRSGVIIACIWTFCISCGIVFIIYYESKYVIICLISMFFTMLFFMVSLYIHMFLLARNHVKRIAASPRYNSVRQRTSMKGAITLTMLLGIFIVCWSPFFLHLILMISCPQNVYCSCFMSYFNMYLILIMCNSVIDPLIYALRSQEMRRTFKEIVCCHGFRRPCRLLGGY
Chain of Melanocortin receptor 4 (Mus musculus) (P56450 whole entry): as the sequence (P56450 whole entry) above
Chain of Melanocortin receptor 5 (P41149 whole entry): as the sequence (P41149 whole entry) above

For orientation: EC50 means the midpoint of the concentration-response curve. Turning to `N=C(N)NCCC[C@@H]1NC(=O)[C@@H]2CCCN2C(=O)[C@H]2CCCN2C(=O)[C@H](Cc2ccccc2)NC(=O)[C@H](Cc2c[nH]cn2)NC(=O)[C@H](CC(N)=O)NC(=O)[C@H](Cc2ccccc2)NC(=O)[C@H](Cc2ccccc2)NC1=O` (cyclo(RFFNHF[dP]P)), the Kb is 851 nM on Melanocortin receptor 4 [1] and above 3160 nM at Melanocortin receptor 3 [5]. The EC50 at Melanocortin receptor 3 [2] was above 100000 nM; on Melanocortin receptor 4 [3], above 100000 nM; in [4] it was 2600 nM; on Melanocortin receptor 5, above 100000 nM. Also, the Activity in experiment [6] is 40%.

Consider `C[C@@H]1NC(=O)[C@H](CC(N)=O)NC(=O)[C@H](Cc2ccccc2)NC(=O)[C@H](Cc2ccccc2)NC(=O)[C@H](CCCNC(=N)N)NC(=O)[C@@H]2CCCN2C(=O)[C@H]2CCCN2C(=O)[C@H](Cc2ccccc2)NC1=O`, for which the results for the Activity in [7] and in experiment [8] were 25% and 10%, respectively.

On to `C[C@@H]1NC(=O)[C@H](Cc2c[nH]c3ccccc23)NC(=O)[C@H](Cc2ccccc2)NC(=O)[C@H](Cc2ccccc2)NC(=O)[C@H](CCCNC(=N)N)NC(=O)[C@@H]2CCCN2C(=O)[C@H]2CCCN2C(=O)[C@H](Cc2ccccc2)NC1=O` (cyclo(RFFWAF[dP]P)), for which the Activity in experiment [7] turned out to be 80%; in experiment [9], 20%; in experiment [10], 40%; in experiment [11], 50%. The Kb at Melanocortin receptor 4 [1] was 155 nM; on Melanocortin receptor 3 [5], 2000 nM.

Take `C[C@@H]1NC(=O)[C@H](C)NC(=O)[C@H](Cc2ccccc2)NC(=O)[C@H](Cc2ccccc2)NC(=O)[C@H](CCCNC(=N)N)NC(=O)[C@@H]2CCCN2C(=O)[C@H]2CCCN2C(=O)[C@H](Cc2ccccc2)NC1=O`: the results for the Kb on Melanocortin receptor 4 [1] and at Melanocortin receptor 3 [5] were 47.9 nM and above 3160 nM, respectively. Further, the EC50 (at Melanocortin receptor 3 [2]; at Melanocortin receptor 4 [3]; in experiment [4]) was above 100000 nM each time. Also, the Activity in experiment [12] was 20%.

As to `C[C@@H]1NC(=O)[C@H](CO)NC(=O)[C@H](Cc2ccccc2)NC(=O)[C@H](Cc2ccccc2)NC(=O)[C@H](CCCNC(=N)N)NC(=O)[C@@H]2CCCN2C(=O)[C@H]2CCCN2C(=O)[C@H](Cc2ccccc2)NC1=O`, the Kb at Melanocortin receptor 4 [1] was 20 nM; on Melanocortin receptor 3 [5], 1260 nM. For the same compound, the EC50 (on Melanocortin receptor 3 [2]; on Melanocortin receptor 4 [3]; in [4]) was above 100000 nM throughout. Also, the Activity in experiment [13] is 25%.

With `CCC1NC(=O)[C@H](Cc2ccccc2)NC(=O)[C@H](Cc2ccccc2)NC(=O)[C@H](CCCNC(=N)N)NC(=O)[C@@H]2CCCN2C(=O)[C@H]2CCCN2C(=O)[C@H](Cc2ccccc2)NC(=O)[C@H](C)NC1=O` (stereo partly specified), the EC50 at Melanocortin receptor 3 [2] was above 100000 nM. Moreover, in experiment [14], the Activity stood at 20%. Moreover, at Melanocortin receptor 3 [5], the Kb is above 3160 nM.

Turning to `C[C@@H]1NC(=O)[C@H]([C@@H](C)O)NC(=O)[C@H](Cc2ccccc2)NC(=O)[C@H](Cc2ccccc2)NC(=O)[C@H](CCCNC(=N)N)NC(=O)[C@@H]2CCCN2C(=O)[C@H]2CCCN2C(=O)[C@H](Cc2ccccc2)NC1=O` (cyclo(RFFTAF[dP]P)), the Activity in [15] amounted to 20%. Moreover, the figures for the Kb on Melanocortin receptor 4 [1] and on Melanocortin receptor 3 [5] were 17.4 nM and 398 nM, respectively. The EC50 (at Melanocortin receptor 3 [2]; on Melanocortin receptor 4 [3]; in experiment [4]) was above 100000 nM throughout.

Consider `C[C@@H]1NC(=O)[C@H](CN)NC(=O)[C@H](Cc2ccccc2)NC(=O)[C@H](Cc2ccccc2)NC(=O)[C@H](CCCNC(=N)N)NC(=O)[C@@H]2CCCN2C(=O)[C@H]2CCCN2C(=O)[C@H](Cc2ccccc2)NC1=O`, for which the Activity amounted to 30% in experiment [7] and 15% in [16]. For the same compound, at Melanocortin receptor 3 [2], the half-maximal effective concentration (EC50) is above 100000 nM. Further, on Melanocortin receptor 3 [5], the Kb was 302 nM.

Consider `C[C@@H]1NC(=O)[C@H](CCC(=O)O)NC(=O)[C@H](Cc2ccccc2)NC(=O)[C@H](Cc2ccccc2)NC(=O)[C@H](CCCNC(=N)N)NC(=O)[C@@H]2CCCN2C(=O)[C@H]2CCCN2C(=O)[C@H](Cc2ccccc2)NC1=O`, for which the values for the Kb on Melanocortin receptor 4 [1] and at Melanocortin receptor 3 [5] were 100 nM and above 3160 nM, respectively. For the same compound, the EC50 at Melanocortin receptor 3 [2] was above 100000 nM; on Melanocortin receptor 4 [3], above 100000 nM; in [4] it was 20500 nM. The Activity in experiment [17] is 10%.
